Measured values reported in ChEMBL document CHEMBL4715752, “Synthesis and anti-leishmanial evaluation of 1-phenyl-2,3,4,9-tetrahydro-1H-β-carboline derivatives against Leishmania infantum” (Eur J Med Chem, 2016).
In brackets after ≈: the same amount, converted by molar mass.

Assays:
[1] = Selectivity index, ratio of CC50 for mouse splenocytes to IC50 for Leishmania infantum BCN150 promastigotes expressing IFP1.4; assay type: toxicity; settings: read-out: Ratio CC50/IC50
[2] = Selectivity index, ratio of CC50 for mouse splenocytes to IC50 for Leishmania infantum BCN150 amastigotes expressing IFP1.4 infected in BALB/c mouse splenocytes; assay type: toxicity, cell-based; settings: read-out: Ratio CC50/IC50
[3] = Cytotoxicity against mouse splenocytes by alamar blue assay; assay type: cell-based, Splenocyte
[4] = tested on: Leishmania infantum; assay: Antileishmanial activity against Leishmania infantum BCN150 amastigotes expressing IFP1.4 infected in BALB/c mouse splenocytes incubated for 72 hrs by infrared fluorescence imaging analysis; assay type: functional, organism-based; settings: BCN150, Splenocyte
Procedure, shortened: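 Spleens from female BALB/c mice infected intraperitoneally. Splenocytes washed 3x in PBS and seeded in 384-well plates in RPMI, 20% FCS, 1 mM pyruvate, vitamins, 10 mM HEPES, penicillin/streptomycin. Wells set by fixed IR fluorescence per well, not by cell count. Compounds at various concentrations for 72 h. Fluorescence read at 700 nm on an infrared imager.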

[5] = tested on: Leishmania infantum; assay: Antileishmanial activity against Leishmania infantum BCN150 promastigotes expressing IFP1.4 assessed as inhibition of parasite growth by measuring the infrared fluorescence incubated for 48 hrs; assay type: functional, organism-based; settings: BCN150, 48 h
Procedure, shortened: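 Transgenic infrared-fluorescent L. infantum BCN150 promastigotes in 96-well plates. 200 µL culture per well at 1 × 10^6 with graded compound concentrations (1, 10, 100). Incubated 48 h at 26 °C, then promastigote growth assessed.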

[6] = tested on: Leishmania infantum; assay: Antileishmanial activity against late log phase promastigote stage of Leishmania infantum MHOM/FR/78/LEM75 assessed as inhibition of parasite growth incubated for 48 hrs by hemocytometer counting method; assay type: functional, organism-based; settings: MHOM/FR/78/LEM75, 48 h

| IC50 [4] | SMILES | selectivity ratio [1] | selectivity ratio [2] | CC50 [3] | IC50 [5] | IC50 [6] |
| --- | --- | --- | --- | --- | --- | --- |
| 1.51 µM | O=C(CN1CCc2c([nH]c3ccccc23)C1c1ccccc1)Nc1cccc(Cl)c1 (configuration not stated) | > 29.9 | > 132 | > 200 µM | 6.68 µM |  |
| 5.29 µM | O=C(CN1CCc2c([nH]c3ccccc23)C1c1ccccc1)Nc1ccc([N+](=O)[O-])cc1 (configuration not stated) | > 24.7 | > 37.8 | > 200 µM | 8.1 µM |  |
| 4.16 µM | O=C(CN1CCc2c([nH]c3ccccc23)C1c1ccccc1)Nc1ccc(F)cc1 (configuration not stated) | > 13.2 | > 48.1 | > 200 µM | 15.1 µM |  |
| 1.23 µM | COc1cccc(NC(=O)CN2CCc3c([nH]c4ccccc34)C2c2ccccc2)c1 (configuration not stated) | > 13.7 | > 163 | > 200 µM | 14.6 µM |  |
| 6.46 µM | COc1ccc(NC(=O)CN2CCc3c([nH]c4ccccc34)C2c2ccccc2)cc1 (configuration not stated) |  | > 30.9 | > 200 µM | > 100 µM |  |
| 1.05 µM | O=C(CN1CCc2c([nH]c3ccccc23)C1c1ccccc1)Nc1ccccc1Cl (configuration not stated) | > 9.67 | > 190 | > 200 µM | 20.7 µM |  |
| 3.75 µM | O=C(CN1CCc2c([nH]c3ccccc23)C1c1ccccc1)Nc1ccc(Cl)cc1 (configuration not stated) | 9.64 | 38.9 | 146 µM | 15.1 µM |  |
| 6.31 µM | Cc1ccc(NC(=O)CN2CCc3c([nH]c4ccccc34)C2c2ccccc2)cc1 (configuration not stated) | > 10.4 | > 31.7 | > 200 µM | 19.2 µM |  |
| 0.67 µM | Cc1ccccc1NC(=O)CN1CCc2c([nH]c3ccccc23)C1c1ccccc1 (configuration not stated) | > 19.2 | > 298 | > 200 µM | 10.4 µM |  |
| 2.02 µM | O=C(CN1CCc2c([nH]c3ccccc23)C1c1ccccc1)Nc1cccc(C(F)(F)F)c1 (configuration not stated) | > 4.43 | > 99 | > 200 µM | 45.2 µM |  |
|  | C/C=C1\CCN2CCc3c([nH]c4ccccc34)[C@H]2[C@@H]1[C@@H](C(=O)OC)[C@H]1NCCc2c1[nH]c1ccccc21 |  |  |  |  | 1.56 µg/mL (≈ 3.15 µM) |
| 2.25 µM | O=C(CN1CCc2c([nH]c3ccccc23)C1c1ccccc1)Nc1cccc2ccccc12 (configuration not stated) |  | > 88.9 | > 200 µM | > 100 µM |  |
| 0.87 µM | O=C(CN1CCc2c([nH]c3ccccc23)C1c1ccccc1)Nc1cccc([N+](=O)[O-])c1 (configuration not stated) |  | > 230 | > 200 µM | > 100 µM |  |
| 1.48 µM | Cc1cccc(NC(=O)CN2CCc3c([nH]c4ccccc34)C2c2ccccc2)c1 (configuration not stated) | > 26.2 | > 135 | > 200 µM | 7.63 µM |  |
| 5.35 µM | COc1ccccc1NC(=O)CN1CCc2c([nH]c3ccccc23)C1c1ccccc1 (configuration not stated) | > 100 | > 37.4 | > 200 µM | 1.99 µM |  |
| 1.68 µM | O=C(CN1CCc2c([nH]c3ccccc23)C1c1ccccc1)Nc1ccccc1 (configuration not stated) | > 16.2 | > 119 | > 200 µM | 12.4 µM |  |
| 2.64 µM | Cc1ccc(NC(=O)CN2CCc3c([nH]c4ccccc34)C2c2ccccc2)c(C)c1 (configuration not stated) | > 11.8 | > 75.8 | > 200 µM | 16.9 µM |  |

| SMILES | IC50 [4] | selectivity ratio [1] | selectivity ratio [2] | CC50 [3] | IC50 [5] | IC50 [6] |
| --- | --- | --- | --- | --- | --- | --- |
| C[C@@H]1[C@H](O)[C@@H](C)/C=C/C=C/C=C/C=C/C=C/C=C/C=C/[C@H](O[C@@H]2O[C@H](C)[C@@H](O)[C@H](N)[C@@H]2O)C[C@@H]2O[C@](O)(C[C@@H](O)C[C@@H](O)[C@H](O)CC[C@@H](O)C[C@@H](O)CC(=O)O[C@H]1C)C[C@H](O)[C@H]2C(=O)O [AMPHOTERICIN B] | 0.32 µM | > 260 | > 62.5 | > 20 µM |  |  |
